Data published in ChEMBL document CHEMBL3352173, “Optimization of pyrrolamide topoisomerase II inhibitors toward identification of an antibacterial clinical candidate (AZD5099)” (J Med Chem, 2014).
≈ marks a conversion by molar mass, not a printed value.

Assays:
Haemophilus influenzae = assay: Antimicrobial activity against Haemophilus influenzae by broth microdilution/CLSI method; format: functional; conditions: Haemophilus influenzae; read-out: MIC
DNA gyrase subunit B = DNA gyrase subunit B (Staphylococcus aureus, UniProt P0A0K8); assay: Inhibition of ATPase activity of Staphylococcus aureus GyrB
DNA gyrase subunit B, sequence (P0A0K8 whole entry): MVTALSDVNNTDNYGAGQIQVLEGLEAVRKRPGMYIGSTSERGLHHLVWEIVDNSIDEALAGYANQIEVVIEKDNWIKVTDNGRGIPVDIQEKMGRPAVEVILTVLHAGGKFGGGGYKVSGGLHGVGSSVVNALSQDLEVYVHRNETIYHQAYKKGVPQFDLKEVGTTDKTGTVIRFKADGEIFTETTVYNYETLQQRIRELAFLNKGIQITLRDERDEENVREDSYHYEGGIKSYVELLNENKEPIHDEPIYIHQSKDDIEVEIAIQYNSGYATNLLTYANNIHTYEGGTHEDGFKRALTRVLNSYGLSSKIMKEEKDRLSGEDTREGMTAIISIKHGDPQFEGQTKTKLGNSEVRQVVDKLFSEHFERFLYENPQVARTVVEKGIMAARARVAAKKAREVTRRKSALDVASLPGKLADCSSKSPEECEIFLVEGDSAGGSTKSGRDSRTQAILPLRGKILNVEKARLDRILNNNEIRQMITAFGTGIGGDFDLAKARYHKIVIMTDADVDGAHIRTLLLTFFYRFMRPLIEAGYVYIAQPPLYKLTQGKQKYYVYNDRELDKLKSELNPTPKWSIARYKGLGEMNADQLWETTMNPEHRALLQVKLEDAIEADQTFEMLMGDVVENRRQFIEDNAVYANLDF
Procedure, shortened: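 IC50 was determined against S. aureus GyrB in the routine screening assay. The enzyme concentration limits resolution below 10 nM.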

Streptococcus pneumoniae = assay: Antibacterial activity against Streptococcus pneumoniae by broth microdilution/CLSI method; format: functional
Streptococcus pyogenes = assay: Antimicrobial activity against Streptococcus pyogenes by broth microdilution/CLSI method; format: functional
Staphylococcus aureus [1] = assay: Antimicrobial activity against methicillin-sensitive Staphylococcus aureus by broth microdilution/CLSI method; format: functional
Staphylococcus aureus [2] = assay: Antimicrobial activity against methicillin, quinolone-resistant Staphylococcus aureus by broth microdilution/CLSI method; format: functional; conditions: Staphylococcus aureus; read-out: MIC
Moraxella catarrhalis = assay: Antimicrobial activity against Moraxella catarrhalis by broth microdilution/CLSI method; format: functional
Escherichia coli [3] = assay: Antimicrobial activity against wild-type Escherichia coli Eco523 by broth microdilution/CLSI method; format: functional; conditions: Escherichia coli, Eco523; read-out: MIC
Escherichia coli [4] = assay: Antimicrobial activity against Escherichia coli tolC- by broth microdilution/CLSI method; format: functional; conditions: Escherichia coli; read-out: MIC
[5] = Octanol-phosphate buffer distribution coefficient, log D of the compound at pH 7.4 by shake flask method; format: physicochemical
[6] = Percentage unbound in human plasma; format: ADME, cell-free
[7] = Solubility of the compound; format: physicochemical
[8] = Streptococcus pneumoniae, read-out: MIC
[9] = Staphylococcus aureus, read-out: MIC
[10] = Moraxella catarrhalis, read-out: MIC

Row | Compound | MIC (Haemophilus influenzae) [mg/L] | IC50 (DNA gyrase subunit B) [µM] | MIC (Streptococcus pneumoniae; [8]) [mg/L] | MIC (Streptococcus pyogenes) [mg/L] | MIC (Staphylococcus aureus [1]; [9]) [mg/L] | MIC (Staphylococcus aureus [2]) [mg/L] | MIC (Moraxella catarrhalis; [10]) [mg/L] | MIC (Escherichia coli [3]) [mg/L] | MIC (Escherichia coli [4]) [mg/L] | logD [5] | fraction unbound [6] | solubility [7] [µM] | MIC (Streptococcus pneumoniae) [mg/L] | MIC (Staphylococcus aureus [1]) [mg/L] | MIC (Moraxella catarrhalis) [mg/L]
1 | Cc1[nH]c(C(=O)N[C@@H]2CCN(c3ncc(C(=O)O)s3)CC23OCCO3)c(Cl)c1Cl | 32 (≈ 69.4 µM) | 0.015 | 2 (≈ 4.34 µM) | 2 (≈ 4.34 µM) | 32 (≈ 69.4 µM) | 64 (≈ 139 µM) | 1 (≈ 2.17 µM) | > 64 | 1 (≈ 2.17 µM) | -0.39 | 0.075 | > 1000 |  |  | 
2 | COC1(OC)CN(c2ncc(C(=O)O)s2)CC[C@H]1NC(=O)c1[nH]c(C)c(Cl)c1Cl | 1 (≈ 2.16 µM) | 0.014 | 0.13 (≈ 0.281 µM) | 0.25 (≈ 0.54 µM) | 2 (≈ 4.32 µM) | 2 (≈ 4.32 µM) | 0.5 (≈ 1.08 µM) | > 64 | 0.5 (≈ 1.08 µM) | 0.24 | 0.018 | > 1000 |  |  | 
3 | Cc1[nH]c(C(=O)N[C@@H]2CCN(c3ncc(C(=O)O)s3)C[C@@H]2C)c(Cl)c1Cl (racemic) | 2 (≈ 4.79 µM) | 0.014 | 0.5 (≈ 1.2 µM) |  | 4 (≈ 9.59 µM) | 4 (≈ 9.59 µM) | 0.5 (≈ 1.2 µM) | > 8 | 0.5 (≈ 1.2 µM) | 0.54 | 0.023 |  |  |  | 
4 | Cc1[nH]c(C(=O)N[C@@H]2CCN(c3ncc(C(=O)O)s3)C[C@@H]2O)c(Cl)c1Cl (racemic) | 1 (≈ 2.38 µM) | 0.016 | 0.5 (≈ 1.19 µM) |  | 16 (≈ 38.2 µM) | 16 (≈ 38.2 µM) | 4 (≈ 9.54 µM) | > 64 | 1 (≈ 2.38 µM) | -0.67 |  |  |  |  | 
5 | COC[C@H]1CN(c2ncc(C(=O)O)s2)CC[C@H]1NC(=O)c1[nH]c(C)c(Cl)c1Cl (racemic) | > 8 | 0.054 | 4 (≈ 8.94 µM) |  | > 8 |  | 2 (≈ 4.47 µM) | > 8 | 1 (≈ 2.24 µM) | 0.06 | 0.052 |  |  |  | 
6 | Cc1[nH]c(C(=O)N[C@@H]2CCN(c3ncc(C(=O)O)s3)CC23OCCCO3)c(Cl)c1Cl | 1 (≈ 2.1 µM) | < 0.01 | 0.063 (≈ 0.133 µM) | 0.063 (≈ 0.133 µM) | 2 (≈ 4.21 µM) | 4 (≈ 8.41 µM) | 0.13 (≈ 0.273 µM) | > 64 | 1 (≈ 2.1 µM) | 0.4 | 0.03 | > 1000 |  |  | 
7 | Cc1[nH]c(C(=O)N[C@@H]2CCN(c3ncc(C(=O)O)s3)CC23OCC2(CC2)CO3)c(Cl)c1Cl | 0.13 (≈ 0.259 µM) | < 0.01 | < 0.063 | < 0.063 | 0.5 (≈ 0.997 µM) | 0.5 (≈ 0.997 µM) | < 0.063 | > 64 | 1 (≈ 1.99 µM) | 0.88 | 0.012 | > 1000 |  |  | 
8 | C=C1COC2(CN(c3ncc(C(=O)O)s3)CC[C@H]2NC(=O)c2[nH]c(C)c(Cl)c2Cl)OC1 | 2 (≈ 4.1 µM) | < 0.01 | < 0.063 | < 0.063 | 1 (≈ 2.05 µM) | 2 (≈ 4.1 µM) | < 0.063 | > 64 | 0.5 (≈ 1.03 µM) | 0.82 | 0.006 | > 1000 |  |  | 
9 | CO[C@H]1CN(c2ncc(C(=O)O)s2)CC[C@H]1NC(=O)c1[nH]c(C)c(Cl)c1Cl (relative stereo) | 0.3 (≈ 0.692 µM) | < 0.01 |  |  |  | 1 (≈ 2.31 µM) |  | > 64 | 0.35 (≈ 0.808 µM) |  |  |  | 0.063 (≈ 0.145 µM) | 1 (≈ 2.31 µM) | 0.076 (≈ 0.175 µM)
10 | CO[C@@H]1CN(c2ncc(C(=O)O)s2)CC[C@@H]1NC(=O)c1[nH]c(C)c(Cl)c1Cl | 16 (≈ 36.9 µM) | 0.14 | 1 (≈ 2.31 µM) |  | 32 (≈ 73.8 µM) | 32 (≈ 73.8 µM) | 2 (≈ 4.62 µM) | > 64 | 8 (≈ 18.5 µM) |  |  |  |  |  | 
11 | Cc1[nH]c(C(=O)N[C@@H]2CCN(c3ncc(C(=O)O)s3)C[C@@H]2S(C)(=O)=O)c(Cl)c1Cl (racemic) | > 8 | < 0.01 | > 8 | 8 (≈ 16.6 µM) | > 8 |  | > 8 | > 8 | > 8 | -1.1 | 0.13 | > 1000 |  |  | 
12 | Cc1[nH]c(C(=O)N[C@@H]2CCN(c3ncc(C(=O)O)s3)CC23OCC(C)(C)CO3)c(Cl)c1Cl | 0.25 (≈ 0.497 µM) | < 0.01 | < 0.063 | < 0.063 | 0.5 (≈ 0.993 µM) | 0.5 (≈ 0.993 µM) | < 0.063 | > 64 | 1 (≈ 1.99 µM) | 1.07 | 0.02 | > 1000 |  |  | 
13 | Cc1[nH]c(C(=O)N[C@@H]2CCN(c3ncc(C(=O)O)s3)C[C@@H]2CO)c(Cl)c1Cl (racemic) | 16 (≈ 36.9 µM) | 0.018 | 8 (≈ 18.5 µM) |  | > 64 | 64 (≈ 148 µM) | 1 (≈ 2.31 µM) | > 64 | 1 (≈ 2.31 µM) | -0.42 |  |  |  |  | 
14 | C=CCO[C@H]1CN(c2ncc(C(=O)O)s2)CC[C@H]1NC(=O)c1[nH]c(C)c(Cl)c1Cl (racemic) | 0.5 (≈ 1.09 µM) | < 0.01 | < 0.063 | < 0.063 | 0.5 (≈ 1.09 µM) | 1 (≈ 2.18 µM) | < 0.063 | > 8 | 0.13 (≈ 0.283 µM) |  |  |  |  |  | 
15 | CO[C@H]1CN(c2nc(-c3ccn[nH]3)c(C(=O)O)s2)CC[C@H]1NC(=O)c1[nH]c(C)c(Cl)c1Cl | 0.5 (≈ 1 µM) | < 0.01 | < 0.06 | < 0.06 | 0.5 (≈ 1 µM) | 0.17 (≈ 0.34 µM) | < 0.06 | 64 (≈ 128 µM) | 0.18 (≈ 0.36 µM) | 1.7 |  | 740 (≈ 370 µg/mL) |  |  | 
16 | CCO[C@H]1CN(c2ncc(C(=O)O)s2)CC[C@H]1NC(=O)c1[nH]c(C)c(Cl)c1Cl (racemic) | 2 (≈ 4.47 µM) | < 0.01 | 0.031 (≈ 0.0693 µM) |  | 1 (≈ 2.24 µM) | 2 (≈ 4.47 µM) | 0.13 (≈ 0.291 µM) | > 8 | 1 (≈ 2.24 µM) | 0.67 | 0.031 |  |  |  | 
17 | Cc1[nH]c(C(=O)N[C@@H]2CCN(c3ncc(C(=O)O)s3)C[C@@H]2F)c(Cl)c1Cl | 0.3 (≈ 0.712 µM) | < 0.01 | 0.078 (≈ 0.185 µM) | 0.092 (≈ 0.218 µM) | 1.3 (≈ 3.09 µM) | 2.2 (≈ 5.22 µM) | 0.046 (≈ 0.109 µM) | > 64 | 0.081 (≈ 0.192 µM) |  |  |  |  |  | 
18 | CO[C@H]1CN(c2ncc(C(=O)O)s2)CC[C@@H]1NC(=O)c1[nH]c(C)c(Cl)c1Cl | > 64 | 6.4 | 64 (≈ 148 µM) |  | > 64 | > 64 | 64 (≈ 148 µM) | > 64 | 64 (≈ 148 µM) |  |  |  |  |  | 
19 | Cc1[nH]c(C(=O)N[C@@H]2CCN(c3ncc(C(=O)O)s3)C[C@@H]2Cl)c(Cl)c1Cl (racemic) | 0.18 (≈ 0.411 µM) | < 0.01 | 0.044 (≈ 0.101 µM) |  | 0.35 (≈ 0.8 µM) | 2 (≈ 4.57 µM) | 0.11 (≈ 0.251 µM) | > 8 | 0.35 (≈ 0.8 µM) | 0.75 | 0.008 |  |  |  | 
20 | CO[C@@H]1CN(c2ncc(C(=O)O)s2)CC[C@H]1NC(=O)c1[nH]c(C)c(Cl)c1Cl | 16 (≈ 36.9 µM) | 0.11 | 8 (≈ 18.5 µM) |  | > 64 | > 64 | 2 (≈ 4.62 µM) | > 64 | 2 (≈ 4.62 µM) |  |  |  |  |  | 
21 | COCCO[C@H]1CN(c2ncc(C(=O)O)s2)CC[C@H]1NC(=O)c1[nH]c(C)c(Cl)c1Cl (racemic) | 8 (≈ 16.8 µM) | < 0.01 | 0.5 (≈ 1.05 µM) |  | > 8 |  | 1 (≈ 2.09 µM) | > 8 | 2 (≈ 4.19 µM) | 0.06 | 0.094 |  |  |  | 
